First the molecules themselves.
B1: tRNA (parent)
chain: GUUCCGUUGGCGUAAUGGUAACGCGUCUCCCUCCUAAGGAGAAGACUGCGGGUUCGAGUCCCGUACGGAACG

Fewer inactive variants are shown than the library holds. Bounds are passed on as bounds.

We go through 167 variants from the RNAGym collection of RNA variant scans (doi:10.1126/science.aae0568).

Variants of B1 are the subject of this series. The series is described as follows: yeast fitness relative to wild type (ratio to wild type); higher = fitter; tRNA-Arg(CCU), competitive growth, 37 C, YPD. The procedure, abridged:
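A pool of Saccharomyces cerevisiae strains, each with a tRNA-Arg(CCU) gene variant at the native genomic locus, was competed in YPD at 37°C for 24 hours across six parallel replicates. The variants had been chemically synthesised at a 3% per-site mutation rate over 69 sites, and gene amplicons before and after competition were read by 100-nucleotide paired-end sequencing. Darwinian fitness relative to wild type rested on changes in genotype frequencies. Genotypes required ≥ 100 starting reads, and estimates < 0.5 were set to 0.5.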
Consider G12A G52A, for which the yeast fitness came out at 0.688.
Consider G12A G39C, for which the yeast fitness was found to be 0.896.
On to G12A U13G G67A, for which the yeast fitness is at most 0.5.
Under G12A C22A C29U A69U stands at most 0.5; under U13A C22G C27G C31G C61G A69U, at most 0.5.
Under G12A U19C G23C G67C stands at most 0.5; under G12A G25C C30G, at most 0.5; under C11U U28G C30A, at most 0.5.
Take G12C C30U A70U: the yeast fitness was at most 0.5.
Take G12A C49U A65C: the yeast fitness amounted to 0.676.
For G12C C22G G25C G48A, the yeast fitness is 0.915.
On to U13A A21C A42G, for which the yeast fitness was determined as 0.502.
As to G12A C22A A36G A37G, the yeast fitness is at most 0.5.
G12A G48C U54C: the yeast fitness is 0.567.
Regarding C11U U28G, the yeast fitness stood at 0.792.
For C11U U19A A43U U59A G63A, the yeast fitness was at most 0.5.
As to G12C C34U G44A G52A, the yeast fitness is at most 0.5.
The figure for G12A C24A A36U A65U is at most 0.5; for G12A G25A C62G it is at most 0.5.
For the variant G12A A20U U32A C49G G63A A65U, the yeast fitness was 0.535.
On to G12C A15U C24A, for which the yeast fitness was 0.528.
On to U13A A20C A70C, for which the yeast fitness was at most 0.5.
On to G12C U32G C33G G67C, for which the yeast fitness is at most 0.5.
Under G12A C30G C46G stands at most 0.5; under G12A U32G C46A, at most 0.5; under U13A C22G G25C C27U C30G A36G C55A A69U, at most 0.5.
For the variant G12A A15U A21C U47A, the yeast fitness was at most 0.5.
Regarding G12C U32G C33G G58A, the yeast fitness is at most 0.5.
As to G12C U19A C27G C62A, the yeast fitness was at most 0.5.
The figure for G12A A40U G52C C60G is at most 0.5; for C11U U28C C29G G67A it is at most 0.5; for G12C U54A A65C it is at most 0.5.
The figure for G12C C34A G58C A65U A69C is at most 0.5.
For G12C U26A G48A G56C, the yeast fitness is at most 0.5.
For the variant G12C A14U C29U, the yeast fitness was at most 0.5.
For G12C U13C U26A C33A C34G, the yeast fitness is at most 0.5.
With G12C G63C, the yeast fitness worked out at 0.699.
The figure for G12C U59C C60A is at most 0.5; for U13A A40U A43C it is 0.693; for G12C A15U C33U C49G G58A it is at most 0.5.
On to C11U U32A A70C, for which the yeast fitness came out at 0.614.
In the case of C11U U35C C55A A69U, the yeast fitness is at most 0.5.
In the case of U13A C33G U54A U59A G67A, the yeast fitness amounted to 0.504.
The figure for G12C C55G is 0.608; for G12A A57G A69C it is at most 0.5.
For the variant U13A A20G C24U U35C C49U C60A C66G, the yeast fitness is at most 0.5.
With G12C G25A, the yeast fitness was 0.848.
Take G12C G18C G67U: the yeast fitness was at most 0.5.
Under G12A C27U G67A stands 0.571; under G12C U13A G23A A37C C61U, 0.586.
In the case of G12C U16A C60G C61U G68A, the yeast fitness is at most 0.5.
Regarding G12A A20U C62U A65G, the yeast fitness is at most 0.5.
Under G12A A43U A45C G67C stands 0.542; under C11U U13C C24A A43C G50C, at most 0.5; under G12C G44C C66U, 0.573.
For G12A C24A A36U G51C C55U A69C A70U, the yeast fitness came to 0.532.
On to U13A A21U A42U G44C, for which the yeast fitness is 0.652.
The figure for G12A G17A U26G C33A A37U A45U is at most 0.5.
The figure for G12A A15G G39C is at most 0.5.
The figure for G12A U35A G58A is 0.524; for G12A G41C A45C G68A it is at most 0.5.
Consider G12C A40G G50U C62U, for which the yeast fitness was at most 0.5.
With G12C G18C A45G, the yeast fitness is at most 0.5.
G12U A57C: the yeast fitness was at most 0.5.
As for G12A U19C A21U G58C, the yeast fitness came to 0.94.
The figure for G12A G48C is 0.754; for G12A C27A C30G it is 0.626; for G12A A14U C30U it is at most 0.5.
C11U U28C U32G: the yeast fitness was found to be 0.569.
G12A U13C U16A U19G G23A G58A G68A: the yeast fitness is at most 0.5.
Consider G12A A20G C24U C27A A70U, for which the yeast fitness is at most 0.5.
In the case of G12U A36G, the yeast fitness was determined as 0.758.
The figure for G12A C24G G68A is at most 0.5; for G12A A57C C66G it is at most 0.5.
U13A A69C: the yeast fitness was 0.988.
For C11U U19A C33U G41C A45C, the yeast fitness is at most 0.5.
The figure for G12A U28G C33G is at most 0.5; for G12A A20C A43U U47C C62U A70C it is at most 0.5; for G12C A20U C33U C66U it is at most 0.5.
Under G12A U19C stands 0.982.
On to G12A C24G U47A C49G A69C, for which the yeast fitness was at most 0.5.
Take G12C A43U A70C: the yeast fitness was 0.521.
In the case of G12A G63A, the yeast fitness stood at 0.897.
With G12A C60A A70G, the yeast fitness is at most 0.5.
Regarding G12C A40C A42U C49G C66G, the yeast fitness is at most 0.5.
In the case of G12A C60A, the yeast fitness was 0.579.
Under G12A C60U stands 0.777; under G12A C30G A65U, at most 0.5; under U13A A21C U35C G39A A42C A43G C46U, 0.63.
Consider G12A G25A C60A, for which the yeast fitness was at most 0.5.
With G12A C49U, the yeast fitness turned out to be 0.93.
Regarding G12A G23A C27G C30G, the yeast fitness was at most 0.5.
For G12C G25C C60A A69U, the yeast fitness is at most 0.5.
Turning to G12C C29U A42U U47C C62U, the yeast fitness was at most 0.5.
With G12A A15C, the yeast fitness turned out to be 0.773.
The figure for G12C U47A A70G is 0.554; for U13A C27U C55G it is at most 0.5.
For C11U U16C C24U, the yeast fitness came to 0.591.
As for G12A A43U A45C C49U G67C, the yeast fitness is at most 0.5.
As to G12A C29A A42U A45U C61G, the yeast fitness is at most 0.5.
For the variant G12C C34U C46A, the yeast fitness is at most 0.5.
On to G12A A20C C49G, for which the yeast fitness came out at 0.539.
Take G12C G17A A20U G58U: the yeast fitness was at most 0.5.
G12C G23C A42U G44C U54A: the yeast fitness was at most 0.5.
For G12U G39A C66G, the yeast fitness is at most 0.5.
With G12A A43G A69U, the yeast fitness was 0.803.
Consider G12C A20G C46G, for which the yeast fitness was 0.548.
G12C C27A G38A: the yeast fitness is 0.584.
As to G12C C24G U35C, the yeast fitness was at most 0.5.
As for C11U U13G U19A C22G G25A C61A, the yeast fitness was at most 0.5.
For the variant G12U A15G A20C C24G, the yeast fitness is at most 0.5.
For the variant G12A C24G A40C A42G A43C C46U G68C A69U, the yeast fitness was at most 0.5.
Take C11U U13C C24A A43C G50C C60G A70U: the yeast fitness was determined as 0.567.
Take G12C A45C C61A: the yeast fitness was 0.686.
Under G12A G58C stands 0.935.
For the variant U13A A15U C24U A37U G67C, the yeast fitness is 0.591.
Under G12A G38C stands 0.869; under G12A G44C G50A, 0.608; under G12A A43U G58C, 0.632.
Consider G12A A45C C49G, for which the yeast fitness stood at 0.619.
Under C11U U32G U54A G67C stands at most 0.5; under U13A A14G C66U G68C, at most 0.5.
Turning to G12C G23C A45U, the yeast fitness worked out at 0.609.
Take C11U U16C G23A A36C: the yeast fitness was at most 0.5.
Take G12C C33U A42C: the yeast fitness was at most 0.5.
G12C C24U U64G: the yeast fitness is at most 0.5.
Take G12C A43U U59A A69G: the yeast fitness is at most 0.5.
Regarding G12A C33U, the yeast fitness stood at 0.839.
G12A C30G: the yeast fitness was 0.689.
In the case of G12C U53A, the yeast fitness worked out at 0.594.
Under U13A C29G C30G C49A G56C C61U stands 0.635; under G12C A42G A45G, 0.627; under C11U U19G G52A, 0.609.
The figure for G12C G18C U35A G39A U53A is at most 0.5; for G12A C29G U35G C61U it is at most 0.5.
As for G12C A57C, the yeast fitness amounted to 0.545.
The figure for G12A U19C A21C is 0.685; for G12A U19C A21U it is 0.905.
With G12A U13C C49U, the yeast fitness came to 0.674.
Regarding G12C C34G, the yeast fitness was found to be 0.696.
G12C G18C G25A C66U: the yeast fitness was at most 0.5.
Regarding G12C A20C C31G, the yeast fitness stood at 0.596.
The figure for U13A C24G G25A G39C A40C G51C A69U A70C is at most 0.5.
As for G12C U32G C33G U47C A57C, the yeast fitness was at most 0.5.
The figure for U13A A15C U54G C66G G67C is at most 0.5; for G12C A20U A21G C22G G50A C61A it is at most 0.5; for G12A A15G A43C it is at most 0.5.
The figure for U13A C27G G52A U53C G63C is at most 0.5; for G12A G52A U59A A69C A70C it is at most 0.5; for G12C U19G A20C A21C C31U C61A it is at most 0.5.
For U13A A45G, the yeast fitness came out at 0.92.
Under G12A A14C C34G stands at most 0.5; under G12A U26A C30G C33U, at most 0.5; under G12C A15U C24A G48C C61U, at most 0.5.
C11U U35A G38A G56C: the yeast fitness was at most 0.5.
With G12C C33A, the yeast fitness is 0.682.
For G12C A70U, the yeast fitness was 0.707.
For G12A U59A, the yeast fitness is 0.8.
As to G12A C27U A42U C62U, the yeast fitness is at most 0.5.
With G12A U32C U47A C49G C60U, the yeast fitness is at most 0.5.
Regarding G12A C46A U47A, the yeast fitness worked out at 0.75.
As to G12A G18C C29U A57C A65C, the yeast fitness is at most 0.5.
As for G12A A20G G63A, the yeast fitness is at most 0.5.
G12C C22G C55U: the yeast fitness was determined as 0.581.
With U13A A14U C22G A37G G41A, the yeast fitness is at most 0.5.
Regarding U13A C27U C61A, the yeast fitness amounted to 0.619.
For the variant G12A C24A A36U A69C, the yeast fitness was found to be 0.599.
